Source: ChEMBL document CHEMBL1148788 (J Med Chem, 2007)
Active and inactive are the calls of the source. The rule behind the calls is not given here.

What was measured:
tsA201 [1] = assay: Displacement of [3H]methyllycaconitine from chimeric alpha-7nAChR W149Y mutant/5HT3A receptor W149Y mutant in tsA201 cells; type: cell-based; conditions: Homo sapiens
How it was run: (§1)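 tsA-201 cells transiently transfected with 4 µg WT or mutant α7/5-HT3A chimera and assayed 2 days later. Membranes washed twice at 50000g in 50 mM Tris-HCl pH 7.2. Incubated with 0.5 nM [3H]MLA and compound for 2.5 h at room temperature with shaking; nonspecific binding with 5 mM (S)-nicotine. PEI-soaked GF/C filtration, scintillation counting. Ki derived; duplicate, 3–7 experiments.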

tsA201 [2] = assay: Displacement of [3H]methyllycaconitine from chimeric alpha-7nAChR Y93A mutant/5HT3A receptor in tsA201 cells; type: cell-based; conditions: Homo sapiens; how it was run: as §1
[3] = Displacement of [3H]methyllycaconitine from chimeric alpha7nAChR W55Y mutant/5HT3A receptor in tsA201 cells; type: cell-based, Homo sapiens; how it was run: as §1
[4] = Antagonist activity at human alpha-7 nAChR Y188A mutant coexpressed with human Ric3 in tsA201 cells by FMP assay; type: functional, cell-based
[5] = Displacement of [3H]methyllycaconitine from chimeric alpha7nAChR Y195A mutant/5HT3A receptor in tsA201 cells; type: cell-based, Homo sapiens; how it was run: as §1
[6] = target: T1, 5-hydroxytryptamine receptor 3A (Homo sapiens, UniProt P46098); assay: Antagonist activity at human 5HT3A receptor expressed in HEK293 cells by FMP assay; type: functional, cell-based
T1 sequence (P46098 whole entry): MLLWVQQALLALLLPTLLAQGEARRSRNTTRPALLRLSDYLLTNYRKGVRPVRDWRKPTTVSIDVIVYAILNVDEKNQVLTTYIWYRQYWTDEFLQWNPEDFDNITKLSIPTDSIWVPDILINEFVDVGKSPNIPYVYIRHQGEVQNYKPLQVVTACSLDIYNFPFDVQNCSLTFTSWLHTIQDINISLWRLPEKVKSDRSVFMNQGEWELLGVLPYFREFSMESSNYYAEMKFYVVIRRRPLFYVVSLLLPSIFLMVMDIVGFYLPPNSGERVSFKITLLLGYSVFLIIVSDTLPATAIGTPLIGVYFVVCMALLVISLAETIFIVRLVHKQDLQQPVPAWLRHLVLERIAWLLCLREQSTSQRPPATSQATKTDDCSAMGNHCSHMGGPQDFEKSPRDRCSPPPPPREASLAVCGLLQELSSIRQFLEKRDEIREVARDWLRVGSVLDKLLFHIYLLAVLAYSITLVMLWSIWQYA

[7] = target: T2, Glycine receptor subunit alpha-1 (Homo sapiens, UniProt P23415); assay: Antagonist activity at human glycine alpha-1 receptor in HEK293 cells by FMP assay; type: functional, cell-based
T2 sequence (P23415 whole entry): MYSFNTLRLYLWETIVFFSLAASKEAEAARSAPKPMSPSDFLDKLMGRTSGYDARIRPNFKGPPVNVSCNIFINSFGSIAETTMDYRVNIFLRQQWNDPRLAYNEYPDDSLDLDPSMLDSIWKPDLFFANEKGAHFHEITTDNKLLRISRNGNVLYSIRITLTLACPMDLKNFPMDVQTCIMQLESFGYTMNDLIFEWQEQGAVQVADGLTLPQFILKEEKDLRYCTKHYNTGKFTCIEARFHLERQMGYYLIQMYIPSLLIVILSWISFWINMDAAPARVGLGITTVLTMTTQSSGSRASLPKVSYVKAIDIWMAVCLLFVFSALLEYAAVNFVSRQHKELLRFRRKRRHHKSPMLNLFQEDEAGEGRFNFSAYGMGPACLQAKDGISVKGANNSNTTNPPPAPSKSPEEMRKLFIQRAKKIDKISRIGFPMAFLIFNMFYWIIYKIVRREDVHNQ

[8] = Displacement of [3H]methyllycaconitine from chimeric alpha-7nAChR Y168A mutant/5HT3A receptor in tsA201 cells; type: cell-based, Homo sapiens; how it was run: as §1
[9] = Displacement of [3H]methyllycaconitine from chimeric alpha-7nAChR W55A mutant /5HT3A receptor in tsA201 cells; type: cell-based, Homo sapiens; how it was run: as §1
[10] = target: T3, Neuronal acetylcholine receptor subunit alpha-7 (Homo sapiens, UniProt P36544); assay: Displacement of [3H]methyllycaconitine from human alpha-7 in tsA201 cells coexpressed with 5HT3A receptor; type: cell-based
Target sequence in this assay (P36544 whole entry): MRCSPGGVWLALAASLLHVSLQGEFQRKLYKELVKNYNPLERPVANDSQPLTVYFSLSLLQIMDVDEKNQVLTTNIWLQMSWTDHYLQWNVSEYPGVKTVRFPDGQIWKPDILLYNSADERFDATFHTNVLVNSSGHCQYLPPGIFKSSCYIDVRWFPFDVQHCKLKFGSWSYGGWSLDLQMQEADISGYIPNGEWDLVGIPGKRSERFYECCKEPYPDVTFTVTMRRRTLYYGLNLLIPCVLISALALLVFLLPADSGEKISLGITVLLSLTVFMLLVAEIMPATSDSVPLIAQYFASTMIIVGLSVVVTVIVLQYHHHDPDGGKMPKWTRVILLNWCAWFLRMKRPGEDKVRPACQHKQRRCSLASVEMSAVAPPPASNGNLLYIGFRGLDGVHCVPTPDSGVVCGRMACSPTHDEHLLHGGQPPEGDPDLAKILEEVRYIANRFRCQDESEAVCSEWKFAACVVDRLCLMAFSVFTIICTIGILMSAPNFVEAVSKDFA

[11] = Displacement of [3H]methyllycaconitine from chimeric alpha-7nAChR D197A mutant/5HT3A receptor in tsA201 cells; type: cell-based, Homo sapiens; how it was run: as §1
[12] = Displacement of [3H]methyllycaconitine from chimeric alpha7nAChR K145A mutant/5HT3A receptor in tsA201 cells; type: cell-based, Homo sapiens; how it was run: as §1
cells = type: functional, cell-based; conditions: Homo sapiens, HEK293
[13] = target: Neuronal acetylcholine receptor; alpha4/beta2 (Rattus norvegicus, UniProt P09483+P12390); assay: Displacement of [3H]epibatidine from rat recombinant alpha-4-beta-2 nAChR in HEK293 cell line; type: cell-based
[14] = target: Neuronal acetylcholine receptor; alpha4/beta4 (Rattus norvegicus, UniProt P09483+P12392); assay: Displacement of [3H]epibatidine from recombinant rat alpha-4-beta-4 nAChr in HEK293 cell line; type: cell-based
[15] = Antagonist activity at human alpha7 nAChR W149Y mutant co-expressed with human Ric3 in tsA201 cells by FMP assay; type: functional, cell-based
[16] = Displacement of [3H]methyllycaconitine from chimeric alpha-7nAChR K145R mutant /5HT3A receptor in tsA201 cells; type: cell-based, Homo sapiens; how it was run: as §1
[17] = target: T3, Neuronal acetylcholine receptor subunit alpha-7; assay: Displacement of [3H]methyllycaconitine from chimeric alpha7nAChR/5HT3A in tsA201 cells; type: cell-based
Target sequence in this assay (P36544 23-502 limits assumed): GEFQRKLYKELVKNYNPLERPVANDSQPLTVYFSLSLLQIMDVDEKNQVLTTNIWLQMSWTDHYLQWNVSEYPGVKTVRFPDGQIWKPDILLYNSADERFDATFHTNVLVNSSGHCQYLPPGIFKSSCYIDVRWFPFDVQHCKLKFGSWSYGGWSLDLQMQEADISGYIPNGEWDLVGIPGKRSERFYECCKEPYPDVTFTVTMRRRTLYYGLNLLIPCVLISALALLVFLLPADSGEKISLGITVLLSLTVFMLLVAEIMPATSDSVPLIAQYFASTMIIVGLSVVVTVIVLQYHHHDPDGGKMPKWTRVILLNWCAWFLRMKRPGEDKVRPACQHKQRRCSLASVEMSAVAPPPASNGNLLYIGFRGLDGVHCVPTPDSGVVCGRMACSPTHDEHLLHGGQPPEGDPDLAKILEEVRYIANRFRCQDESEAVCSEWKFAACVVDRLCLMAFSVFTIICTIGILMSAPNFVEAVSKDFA

[18] = Antagonist activity at human alpha-7 nAChR Y195A mutant coexpressed with human Ric3 in tsA201 cells by FMP assay; type: functional, cell-based
[19] = target: T3, Neuronal acetylcholine receptor subunit alpha-7; assay: Antagonist activity at human alpha-7 nAChR in tsA201 cells coexpressed with Ric3 by FMP assay; type: functional, cell-based
Target sequence in this assay (P36544 whole entry): as the sequence (P36544 whole entry) above

[20] = Displacement of [3H]methyllycaconitine from chimeric alpha-7nAChR S148A mutant /5HT3A receptor in tsA201 cells; type: cell-based, Homo sapiens; how it was run: as §1
[21] = Displacement of [3H]methyllycaconitine from chimeric alpha-7nAChR N107A mutant/5HT3A receptor in tsA201 cells; type: cell-based, Homo sapiens; how it was run: as §1
[22] = Displacement of [3H]methyllycaconitine from chimeric alpha-7nAChR Y195F mutant/5HT3A receptor in tsA201 cells; type: cell-based, Homo sapiens; how it was run: as §1
tsA201 [23] = assay: Displacement of [3H]methyllycaconitine from chimeric alpha-7nAChR Y188A mutant/5-HT3A receptor in tsA201 cells; type: cell-based; conditions: Homo sapiens; how it was run: as §1

Neuronal acetylcholine receptor; alpha4/beta4, sequence (P09483 whole entry): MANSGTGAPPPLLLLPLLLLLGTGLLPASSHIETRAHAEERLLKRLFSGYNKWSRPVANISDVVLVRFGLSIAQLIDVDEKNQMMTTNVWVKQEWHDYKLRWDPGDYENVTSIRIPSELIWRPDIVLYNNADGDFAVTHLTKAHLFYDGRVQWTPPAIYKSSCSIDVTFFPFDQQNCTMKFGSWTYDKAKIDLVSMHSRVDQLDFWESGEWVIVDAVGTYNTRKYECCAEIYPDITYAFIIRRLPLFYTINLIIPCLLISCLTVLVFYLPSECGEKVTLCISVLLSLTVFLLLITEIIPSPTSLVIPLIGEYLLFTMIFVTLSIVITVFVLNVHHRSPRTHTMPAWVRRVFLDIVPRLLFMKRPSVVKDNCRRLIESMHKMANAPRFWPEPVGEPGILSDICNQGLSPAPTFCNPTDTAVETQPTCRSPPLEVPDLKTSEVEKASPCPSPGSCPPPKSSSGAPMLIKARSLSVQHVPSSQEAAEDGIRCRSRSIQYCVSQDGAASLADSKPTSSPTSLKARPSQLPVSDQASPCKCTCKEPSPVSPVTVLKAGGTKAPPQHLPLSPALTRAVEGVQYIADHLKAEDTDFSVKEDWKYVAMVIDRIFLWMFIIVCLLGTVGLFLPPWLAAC
Neuronal acetylcholine receptor; alpha4/beta4, sequence (P12392 whole entry): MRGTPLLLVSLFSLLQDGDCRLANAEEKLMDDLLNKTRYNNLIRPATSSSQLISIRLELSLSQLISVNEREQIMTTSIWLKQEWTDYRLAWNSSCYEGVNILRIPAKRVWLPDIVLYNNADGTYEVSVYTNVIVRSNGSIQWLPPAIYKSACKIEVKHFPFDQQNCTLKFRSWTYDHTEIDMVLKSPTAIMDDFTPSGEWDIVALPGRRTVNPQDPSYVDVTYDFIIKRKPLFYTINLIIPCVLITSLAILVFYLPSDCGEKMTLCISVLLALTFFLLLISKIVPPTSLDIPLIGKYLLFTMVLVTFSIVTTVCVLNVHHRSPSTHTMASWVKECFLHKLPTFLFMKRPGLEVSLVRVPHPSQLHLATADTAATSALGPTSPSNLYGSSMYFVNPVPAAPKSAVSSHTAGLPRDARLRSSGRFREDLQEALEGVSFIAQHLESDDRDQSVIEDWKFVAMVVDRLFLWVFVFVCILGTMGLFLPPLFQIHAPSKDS
Neuronal acetylcholine receptor; alpha4/beta2, sequence (P09483 whole entry): as the sequence (P09483 whole entry) above
Neuronal acetylcholine receptor; alpha4/beta2, sequence (P12390 whole entry): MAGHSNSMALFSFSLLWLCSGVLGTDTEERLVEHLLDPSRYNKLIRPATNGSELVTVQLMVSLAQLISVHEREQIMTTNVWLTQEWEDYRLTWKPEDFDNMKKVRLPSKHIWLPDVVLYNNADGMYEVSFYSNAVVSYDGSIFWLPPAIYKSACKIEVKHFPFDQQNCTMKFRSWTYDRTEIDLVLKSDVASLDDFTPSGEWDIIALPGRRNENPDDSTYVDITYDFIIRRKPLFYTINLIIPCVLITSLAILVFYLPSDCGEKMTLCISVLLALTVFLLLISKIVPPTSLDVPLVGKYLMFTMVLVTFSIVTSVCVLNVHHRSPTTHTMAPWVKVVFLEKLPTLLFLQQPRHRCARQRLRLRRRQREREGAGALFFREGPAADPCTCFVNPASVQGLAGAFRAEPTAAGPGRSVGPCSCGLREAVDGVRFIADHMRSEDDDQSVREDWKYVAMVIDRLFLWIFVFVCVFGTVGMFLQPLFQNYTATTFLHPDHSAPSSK

O=[N+]([O-])c1ccc(C[N+]23CC[C@@H]4[C@@H]5[C@@H]6[C@@H](OCC=C(C2)[C@@H]6C[C@@H]43)N2c3ccccc3[C@@]34CC[N+]6(Cc7ccc([N+](=O)[O-])cc7)CC7=CCO[C@H]([C@@H]([C@H]23)[C@H]7C[C@@H]46)N5c2ccccc2)cc1.[Br-].[Br-] (stereo not given in full)
Activity (tsA201 [1]): inactive | Activity (tsA201 [2]): inactive | Ki [3]: 37 nM | pKi [3]: 7.43 | IC50 ([4]; read-out: IC50): 15000 nM | IC50 ([4]; read-out: pIC50 (converted)): 15500 nM | Ki [5]: 740 nM | pKi [5]: 6.13 | pIC50 ([6]; hek293): < 4 | IC50 ([6]; read-out: IC50): > 100000 nM | IC50 [7]: > 100000 nM | pIC50 ([7]; hek293): < 4 | Ki [8]: 34 nM | pKi [8]: 7.47 | Ki [9]: 130 nM | pKi [9]: 6.89 | Ki ([10]; read-out: Ki): 22 nM | Ki ([10]; read-out: pKi (converted)): 20 nM | Ki [11]: 31 nM | pKi [11]: 7.51 | Ki [12]: 28 nM | pKi [12]: 7.56 | IC50 (cells; read-out: IC50): > 100000 nM | IC50 (cells; read-out: pIC50 (converted)): > 100000 nM | pKi ([13]; hek293): < 4 | Ki ([13]; read-out: Ki): > 100000 nM | Ki [14]: > 100000 nM | pKi ([14]; hek293): < 4 | IC50 ([15]; read-out: IC50): 1200 nM | IC50 ([15]; read-out: pIC50 (converted)): 1170 nM | Ki [16]: 58 nM | pKi [16]: 7.24 | Ki [17]: 18 nM | pKi [17]: 7.74 | IC50 ([18]; read-out: IC50): 25000 nM | IC50 ([18]; read-out: pIC50 (converted)): 25100 nM | IC50 ([19]; read-out: IC50): 370 nM | IC50 ([19]; read-out: pIC50 (converted)): 372 nM | Ki [20]: 160 nM | pKi [20]: 6.8 | Ki [21]: 17 nM | pKi [21]: 7.76 | Ki [22]: 50 nM | pKi [22]: 7.3 | Activity (tsA201 [23]): inactive
